Test results: the RNAGym collection of RNA variant scans (doi:10.1126/science.aae0568)
This sample holds only a part of the variants without activity.

B1: tRNA (parent)
chain: GUUCCGUUGGCGUAAUGGUAACGCGUCUCCCUCCUAAGGAGAAGACUGCGGGUUCGAGUCCCGUACGGAACG

Variants of: B1
Assay: yeast fitness relative to wild type (ratio to wild type); higher = fitter; tRNA-Arg(CCU), competitive growth, 37 C, YPD
Outline: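 Start and end populations of a pooled competition were compared by 100-nucleotide paired-end sequencing of gene amplicons. The Saccharomyces cerevisiae strains carried tRNA-Arg(CCU) gene variants at the native genomic locus, synthesised with a 3% per-site mutation rate at 69 sites, and competed in YPD at 37°C for 24 hours in six parallel replicates. Darwinian fitness relative to wild type was based on the change in genotype frequencies. Genotypes required ≥ 100 starting reads, and estimates < 0.5 were set to 0.5.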
C24G G44C gave a yeast fitness of 0.66.
With C24G G44A the yeast fitness was 0.568.
With C24G C30U A43U the yeast fitness was 0.549.
C24G C31U G50C C60G G63A gave a yeast fitness of 0.545.
In the case of C24A G44A U54C G56C, the yeast fitness is reported as ≤ 0.5.
In the case of C24G C49G A70U, the yeast fitness is reported as ≤ 0.5.
With C24A C34U C49A A65U the yeast fitness was ≤ 0.5.
In the case of C24U A37G A45U A69C, the yeast fitness is reported as ≤ 0.5.
Variant C24U A36G U47A has a yeast fitness of 0.529.
With C24A C31G C62A the yeast fitness was 0.594.
With C24U A45C G67A A70U the yeast fitness was ≤ 0.5.
In the case of C24G U32G A36G C60A A65U, the yeast fitness is reported as ≤ 0.5.
For C24G A65U, the yeast fitness was 0.742.
For C24G C31G G50A G68C, the yeast fitness was ≤ 0.5.
For C24A U32A G50C, the yeast fitness was ≤ 0.5.
For C24G A37U A42G, the yeast fitness was ≤ 0.5.
With C24G C30U C31U C61U G67C the yeast fitness was ≤ 0.5.
C24G C46U A70U gave a yeast fitness of 0.642.
In the case of C24A C55A A65G, the yeast fitness is reported as ≤ 0.5.
For C24A C34U A40C, the yeast fitness was ≤ 0.5.
With C24G G41A C46U A65G the yeast fitness was ≤ 0.5.
Variant C24G A69C has a yeast fitness of 0.617.
With C24G A36U A40G U64C the yeast fitness was ≤ 0.5.
In the case of C24A U32A C55A G68C, the yeast fitness is reported as ≤ 0.5.
In the case of C24G G25C U35A G52A, the yeast fitness is reported as ≤ 0.5.
Variant C24G C66A has a yeast fitness of 0.576.
In the case of C24A C29U C61G, the yeast fitness is reported as ≤ 0.5.
Variant C24G G25C A45G C60A has a yeast fitness of 0.617.
In the case of C24A U35G G52A U64A, the yeast fitness is reported as 0.514.
In the case of C24G C27G A37G, the yeast fitness is reported as 0.575.
C24G C46U A69U gave a yeast fitness of 0.595.
With C24A C27U A40U G44C A57U G67C the yeast fitness was ≤ 0.5.
In the case of C24G U28C C31G C66U, the yeast fitness is reported as ≤ 0.5.
For C24A G25A U35A, the yeast fitness was ≤ 0.5.
With C24G C29G A37G G52A C62U the yeast fitness was ≤ 0.5.
C24G A42G A43U U47A showed a yeast fitness of 0.635.
In the case of C24U A43C A70U, the yeast fitness is reported as 0.59.
Variant C24A U28C has a yeast fitness of 0.568.
With C24U A36U A43G the yeast fitness was 0.509.
With C24U A45G C49U the yeast fitness was 0.931.
For C24G A36G U64C A65U, the yeast fitness was ≤ 0.5.
C24G C34G showed a yeast fitness of 0.55.
Work on C24A C61U yielded a yeast fitness of 0.718.
C24A C55A C62U A65C gave a yeast fitness of 0.529.
For C24G C31A A42G A43U, the yeast fitness was ≤ 0.5.
Work on C24G C29A A43U G68C yielded a yeast fitness of 0.561.
In the case of C24G G25A, the yeast fitness is reported as 0.852.
In the case of C24G C27U C33U G50C A69U, the yeast fitness is reported as ≤ 0.5.
In the case of C24A A43U U59A C61U, the yeast fitness is reported as ≤ 0.5.
With C24G G38C C46A the yeast fitness was ≤ 0.5.
In the case of C24G C30G G52A C60A, the yeast fitness is reported as ≤ 0.5.
In the case of C24G U28G C33U A42U G50A A70U, the yeast fitness is reported as ≤ 0.5.
In the case of C24A A43G A70C, the yeast fitness is reported as ≤ 0.5.
With C24A C27G C29G G52C C62U the yeast fitness was 0.567.
For C24A C31U A45U A69U, the yeast fitness was ≤ 0.5.
In the case of C24A A43U G51C G52C, the yeast fitness is reported as ≤ 0.5.
With C24A U26C U54A C60U A69C the yeast fitness was 0.819.
In the case of C24U A40G C60U A65C, the yeast fitness is reported as ≤ 0.5.
In the case of C24G A40C A45U, the yeast fitness is reported as ≤ 0.5.
With C24A G39A C60A C66U the yeast fitness was ≤ 0.5.
With C24G U53G A57G the yeast fitness was 0.545.
In the case of C24G A37U U47A, the yeast fitness is reported as ≤ 0.5.
For C24U A43U U47G, the yeast fitness was ≤ 0.5.
With C24A U26A C31A C62A the yeast fitness was ≤ 0.5.
For C24G U54C C55A A65U, the yeast fitness was ≤ 0.5.
Variant C24U A42G A43G has a yeast fitness of 0.733.
In the case of C24U A45G C46G C55G A69C, the yeast fitness is reported as ≤ 0.5.
In the case of C24A U32C G39C A70C, the yeast fitness is reported as ≤ 0.5.
With C24G A36G C61A the yeast fitness was ≤ 0.5.
For C24G C33G A36C A37C A42C, the yeast fitness was 0.505.
In the case of C24A C33G C34U G58C C62U, the yeast fitness is reported as ≤ 0.5.
With C24G G25A A45G C60A the yeast fitness was ≤ 0.5.
C24G A40G showed a yeast fitness of 0.647.
C24G A40C showed a yeast fitness of 0.601.
With C24G C31A U64A the yeast fitness was ≤ 0.5.
For C24A U47G G68A, the yeast fitness was ≤ 0.5.
In the case of C24G C29U G51C A70U, the yeast fitness is reported as ≤ 0.5.
With C24G C30U C31A the yeast fitness was ≤ 0.5.
With C24G U26C C31U the yeast fitness was 0.747.
With C24G C27U A40U U59C the yeast fitness was ≤ 0.5.
With C24G U28G C46G G67U the yeast fitness was ≤ 0.5.
With C24A G41A G44A U53A C66U the yeast fitness was ≤ 0.5.
With C24G C27U C33U G50C G63A G68A the yeast fitness was 0.528.
In the case of C24G G41A G44A U53A C66U, the yeast fitness is reported as ≤ 0.5.
For C24G C30U C34A G51A, the yeast fitness was 0.542.
Variant C24A C33A C49U U54G has a yeast fitness of 0.58.
In the case of C24U A40U G68U A70C, the yeast fitness is reported as ≤ 0.5.
In the case of C24U A37U A40U, the yeast fitness is reported as 0.568.
With C24G C30A G44C U47C the yeast fitness was 0.567.
For C24A C29G U32G G38A U47A, the yeast fitness was ≤ 0.5.
With C24U C27A C30U C46G the yeast fitness was ≤ 0.5.
In the case of C24A G39C G51A G63A, the yeast fitness is reported as ≤ 0.5.
With C24G A36C A42U A43G the yeast fitness was ≤ 0.5.
C24G C31A gave a yeast fitness of 0.526.
Variant C24G C31U has a yeast fitness of 0.571.
For C24G A37G A43U C62G, the yeast fitness was 0.77.
In the case of C24G G51C, the yeast fitness is reported as 0.537.
With C24G G25C C30G U32C G58A C60U the yeast fitness was ≤ 0.5.
With C24U A37G A43G C49A the yeast fitness was ≤ 0.5.
With C24U A36G G63C the yeast fitness was ≤ 0.5.
With C24G C29U U35C the yeast fitness was ≤ 0.5.
C24G A36G U53A showed a yeast fitness of 0.555.
With C24A A45G G50A the yeast fitness was ≤ 0.5.
For C24G C31G A36G A65U, the yeast fitness was ≤ 0.5.
For C24G C33U A37U G67A, the yeast fitness was ≤ 0.5.
For C24A U26A C31A C55A U64C, the yeast fitness was ≤ 0.5.
In the case of C24U C27A C30U G68C, the yeast fitness is reported as ≤ 0.5.
In the case of C24U C27A C30G, the yeast fitness is reported as ≤ 0.5.
With C24A C31U C46U the yeast fitness was 0.785.
C24U A36C G44C C62A gave a yeast fitness of 0.752.
For C24A G25C, the yeast fitness was 0.702.
With C24G U26A C33U the yeast fitness was ≤ 0.5.
For C24G G25A C30G, the yeast fitness was ≤ 0.5.
In the case of C24G G68A, the yeast fitness is reported as 0.653.
In the case of C24U A37G G39A G48C, the yeast fitness is reported as ≤ 0.5.
For C24G G48A G58C, the yeast fitness was 0.735.
In the case of C24G C34G G44C, the yeast fitness is reported as ≤ 0.5.
For C24A C33A C34A C62A, the yeast fitness was ≤ 0.5.
Work on C24G A40G G50C yielded a yeast fitness of 0.599.
C24G G38C A65C gave a yeast fitness of 0.513.
With C24G U35G C66U the yeast fitness was ≤ 0.5.
For C24G C29U G50A, the yeast fitness was ≤ 0.5.
In the case of C24G U53G, the yeast fitness is reported as ≤ 0.5.
With C24A U26G A43C C62G G63A C66G A69G the yeast fitness was 0.531.
In the case of C24A C31G C60U, the yeast fitness is reported as ≤ 0.5.
In the case of C24U C27A G50U, the yeast fitness is reported as ≤ 0.5.
With C24G C61G the yeast fitness was 0.537.
With C24U A36U C49G the yeast fitness was 0.544.
C24G G38C C62A showed a yeast fitness of 0.852.
In the case of C24G U26A A65C, the yeast fitness is reported as ≤ 0.5.
With C24A G25C U47A the yeast fitness was ≤ 0.5.
With C24G A42C C66U the yeast fitness was ≤ 0.5.
In the case of C24G C34U U53C C55G C62A, the yeast fitness is reported as ≤ 0.5.
In the case of C24U A36G C55G, the yeast fitness is reported as ≤ 0.5.
For C24G U26A U35A C55U A65G A69C, the yeast fitness was ≤ 0.5.
With C24G C27U A40U A57G C62G the yeast fitness was ≤ 0.5.
In the case of C24G A37G G58A G67A, the yeast fitness is reported as ≤ 0.5.
For C24G G39C A57G A65G, the yeast fitness was ≤ 0.5.
Work on C24G G25A C31G yielded a yeast fitness of 0.703.
For C24U A43U C49U C66U, the yeast fitness was 0.576.
With C24G C30U G44C the yeast fitness was ≤ 0.5.
For C24G G44C G68U, the yeast fitness was 0.663.
In the case of C24A C33A C49U U54G A70C, the yeast fitness is reported as ≤ 0.5.
In the case of C24G C30A C62G, the yeast fitness is reported as ≤ 0.5.
C24U A57G gave a yeast fitness of 0.809.
C24G C27A showed a yeast fitness of 0.616.
In the case of C24G C27U, the yeast fitness is reported as 0.73.
With C24A U47G G58A C62A the yeast fitness was ≤ 0.5.
With C24G C30U U32A A45G C62U the yeast fitness was ≤ 0.5.
In the case of C24A C30U C55U, the yeast fitness is reported as ≤ 0.5.
In the case of C24G C29G C33U, the yeast fitness is reported as ≤ 0.5.
With C24A C29A A40U A43G C49G the yeast fitness was ≤ 0.5.
For C24A A45G A65U, the yeast fitness was 0.552.
With C24G A36C A40C A42U the yeast fitness was ≤ 0.5.
With C24G C49G C55A the yeast fitness was ≤ 0.5.
In the case of C24G C31A C66U, the yeast fitness is reported as ≤ 0.5.
For C24G G25C A40C A42U U47A C61G C66G, the yeast fitness was 0.509.
In the case of C24G A37G C55U, the yeast fitness is reported as ≤ 0.5.
For C24G A37U C55U G67C, the yeast fitness was ≤ 0.5.
For C24A U26A C55A, the yeast fitness was ≤ 0.5.
With C24G G58C C62U the yeast fitness was ≤ 0.5.
For C24G C30U C34A A45G G51A, the yeast fitness was ≤ 0.5.
Variant C24A C34A A37G A57G A65G has a yeast fitness of 0.544.
In the case of C24G C30U C46A, the yeast fitness is reported as 0.616.
Variant C24G C31G C61G has a yeast fitness of 0.507.
With C24A C29U G67U the yeast fitness was 0.591.
C24U A36C A45U gave a yeast fitness of 0.513.
